Measurements published in ChEMBL document CHEMBL1144911, “Synthesis and biological evaluation of 5-substituted derivatives of the potent antiherpes agent (north)-methanocarbathymine” (J Med Chem, 2003).

Assays:
Human alphaherpesvirus 3 [1] = assay: Minimum cytotoxic concentration that causes alterations of VZV infected Osteosarcoma cell morphology; assay type: functional
Human alphaherpesvirus 2 = assay: Inhibitory concentration required to reduce HSV-2 induced cytopathogenic effect (CPE) by 50 % in HFF cells; assay type: functional, organism-based; settings: Human alphaherpesvirus 2, HFF
Human alphaherpesvirus 3 [2] = assay: Antiviral activity against YS/R strain of thymidine kinase negative(TK-) Varicella-Zoster Virus (VZV); assay type: functional, organism-based
Human alphaherpesvirus 3 [3] = assay: Effective concentration against TK- Varicella-Zoster Virus (VZV) YS/R strain; assay type: functional, organism-based
Human alphaherpesvirus 3 [4] = assay: Effective concentration against TK- Varicella-Zoster Virus (VZV) 07/1 strain; assay type: functional, organism-based
[5] = Catalytic rate constant was determined; assay type: ADME
[6] = Minimum cytotoxic concentration that causes microscopically detectable alterations of cell morphology; assay type: functional
Human alphaherpesvirus 3 [7] = assay: Effective concentration against TK+ Varicella-Zoster Virus (VZV) OKA strain; assay type: functional, organism-based
[8] = Cytotoxic concentration that produces 50% inhibition of cell growth.; assay type: functional
Human alphaherpesvirus 3 [9] = assay: Antiviral activity against OKA strain of thymidine kinase positive(TK+) Varicella-Zoster Virus (VZV); assay type: functional, organism-based
HFF [10] = assay: Cytotoxic concentration for 50% inhibition of cell growth of HSV-1 infected HFF cells determined by CPE assay; assay type: functional; settings: Homo sapiens
Homo sapiens [11] = species on record: Homo sapiens; assay: Cytotoxic concentration that produces 50% growth inhibition of human skin fibroblast in CPE assay; assay type: functional
Homo sapiens [12] = species on record: Homo sapiens; assay: Inhibitory concentration required to reduce HSV-1 induced cytopathogenic effect (CPE) in human skin fibroblast; assay type: functional, organism-based
Human alphaherpesvirus 3 [13] = assay: Antiviral activity against YS strain of thymidine kinase positive(TK+) Varicella-Zoster Virus (VZV); assay type: functional, organism-based
Human alphaherpesvirus 3 [14] = assay: Effective concentration against TK+ Varicella-Zoster Virus (VZV)YS strain; assay type: functional, organism-based
Human alphaherpesvirus 3 [15] = assay: Cytotoxic concentration that causes growth inhibition of VZV infected Osteosarcoma cells; assay type: functional
[16] = (§1) Inhibition constant against HSV-1 TK; assay type: functional, herpes simplex virus
How it was run: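 Purified HSV-1 TK converts [methyl-³H]thymidine to its monophosphate in 50 mM Tris pH 7.5, 5 mM MgCl₂, 5 mM ATP, 2.5 mg/mL BSA under initial-velocity conditions. Three inhibitor concentrations are used, and apparent Ki is taken from Lineweaver–Burk double-reciprocal plots. Six independent assays.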

HFF [17] = assay: Cytotoxic concentration for 50% inhibition of cell growth of HSV-2 infected HFF cells determined by CPE assay; assay type: functional; settings: Homo sapiens
[18] = test system: Thymidine kinase (Herpes simplex virus type 1); assay: Catalytic turnover constant against HSV-1 thymidine kinase
Human alphaherpesvirus 3 [19] = assay: Antiviral activity against 07/1 strain of thymidine kinase negative (TK-) Varicella-Zoster Virus (VZV); assay type: functional, organism-based
Homo sapiens [20] = species on record: Homo sapiens; assay: Inhibitory concentration required to reduce HSV-2 induced cytopathogenic effect in human skin fibroblast; assay type: functional, organism-based
Human alphaherpesvirus 1 = assay: Inhibitory concentration required to reduce HSV-1 induced cytopathogenic effect (CPE) by 50 % in HFF cells; assay type: functional, organism-based, herpes simplex virus; settings: Human alphaherpesvirus 1, HFF
HFF [21] = assay: Inhibitory concentration to reduce Cowpox virus induced cytopathogenic effect by 50% in HFF cells; assay type: functional, cell-based; settings: Homo sapiens
[22] = Selectivity index calculated as CC50/EC50 in the study of VPR assay of vaccinia virus; assay type: functional
HFF [23] = assay: Concentration to reduce Cowpox virus plaque reduction (VPR) by 50% in HFF cells; assay type: functional, cell-based; settings: Homo sapiens
HFF [24] = assay: Inhibitory concentration to reduce vaccinia virus induced cytopathogenic effect by 50% in HFF cells; assay type: functional, cell-based; settings: Homo sapiens
Homo sapiens [25] = species on record: Homo sapiens; assay: Inhibitory concentration required to reduce vaccinia virus induced cytopathogenic effect (CPE) in human skin fibroblast; assay type: functional, organism-based
HFF [26] = assay: Cytotoxic concentration for 50% inhibition of cell growth of HSV-1 infected HFF cells determined by VPR assay; assay type: functional; settings: Homo sapiens
HFF [27] = assay: Cytotoxic concentration for 50% inhibition of cell growth of HSV-2 infected HFF cells determined by VPR assay; assay type: functional; settings: Homo sapiens
How it was run: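 Run in virus-infected HFF cells within the plaque reduction assay set-up. […] The value was converted from μg/mL to μM.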

[28] = Selectivity index calculated as CC50/EC50 in the VPR assay of HSV-1; assay type: functional
Homo sapiens [29] = species on record: Homo sapiens; assay: Cytotoxic concentration that produces 50% growth inhibition of human skin fibroblast in VPR assay; assay type: functional
Homo sapiens [30] = species on record: Homo sapiens; assay: Inhibitory concentration required to reduce cowpox virus induced virus plaque reduction (VPR) in human skin fibroblast; assay type: functional, organism-based
Homo sapiens [31] = species on record: Homo sapiens; assay: Inhibitory concentration required to reduce HSV-1 induced virus plaque reduction (VPR) in human skin fibroblast; assay type: functional, organism-based
[32] = Selectivity index calculated as CC50/EC50 in the study of cytopathogenic effect by HSV-1; assay type: functional
HFF [33] = assay: Inhibitory concentration for HSV-2 plaque reduction (VPR) by 50% in HFF cells; assay type: functional, cell-based; settings: Homo sapiens
Homo sapiens [34] = species on record: Homo sapiens; assay: Inhibitory concentration required to reduce cowpox virus induced cytopathogenic effect (CPE) in human skin fibroblast; assay type: functional, organism-based
[35] = Cytotoxic concentration against non transfected osteosarcoma cells non transfected (MG-63-hTK1); assay type: functional
How it was run: (§2)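 Osteosarcoma lines (143B-TK⁻ with 0.1 mg/mL 5-BrdU selection; MG-63-hTK1; 143B-TK⁺-HSV1-WT with HAT) grown in MEM/10% FCS. Seeded at 2 × 10³ (143B lines) or 1.5 × 10³ (MG-63) cells/well, exposed to five concentrations over 0.5–500 μM for 4.5 days at 37 °C/5% CO₂. XTT added for 9 h, A450 (ref 750 nm) read against untreated wells. Three independent series in triplicate.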

Homo sapiens [36] = species on record: Homo sapiens; assay: Inhibitory concentration required to reduce vaccinia virus induced virus plaque reduction (VPR) in human skin fibroblast; assay type: functional, organism-based
HFF [37] = assay: Inhibitory concentration for HSV-1 plaque reduction (VPR) by 50% in HFF cells; assay type: functional, cell-based; settings: Homo sapiens
[38] = as §1; assay type: functional, herpes simplex virus; remark: listed apart in the source
[39] = Selectivity index calculated as CC50/EC50 in the study of cytopathogenic effect by vaccinia virus; assay type: functional
[40] = Cytotoxic concentration against osteosarcoma cells stably transfected with HSV-1 TK (143B-TK+-HSV-1-WT); assay type: functional; settings: Human alphaherpesvirus 1; how it was run: as §2
Homo sapiens [41] = species on record: Homo sapiens; assay: Inhibitory concentration required to reduce HSV-2 induced virus plaque reduction (VPR) in human skin fibroblast; assay type: functional, organism-based
HFF [42] = assay: Concentration to reduce vaccinia virus plaque reduction (VPR) by 50% in HFF cells; assay type: functional, cell-based; settings: Homo sapiens
[43] = target: T1, Thymidine kinase, cytosolic (Homo sapiens) (UniProt P04183); settings: herpes simplex virus
T1 sequence (whole entry): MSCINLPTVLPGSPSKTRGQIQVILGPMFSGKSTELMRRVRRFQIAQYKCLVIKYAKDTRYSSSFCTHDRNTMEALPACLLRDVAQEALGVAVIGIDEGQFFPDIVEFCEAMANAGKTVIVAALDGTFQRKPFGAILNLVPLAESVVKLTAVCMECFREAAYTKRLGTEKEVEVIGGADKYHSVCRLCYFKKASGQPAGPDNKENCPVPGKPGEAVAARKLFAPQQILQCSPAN

Human alphaherpesvirus 3 [44] = assay: Effective concentration of compound against Varicella-Zoster Virus (VZV); Range is 0.06-0.12 uM; assay type: functional, organism-based
[45] = Cytotoxic concentration against HSV-1 TK- transfected osteosarcoma cells; assay type: functional; settings: Human alphaherpesvirus 1; how it was run: as §2
[46] = Cytotoxic concentration against HSV-1 TK-transfected osteosarcoma cells; assay type: functional; settings: Human alphaherpesvirus 1; how it was run: as §2
[47] = Inhibitory activity against HSV-1-TK transfected osteosarcoma cells; assay type: functional; how it was run: as §2

SMILES: O=c1[nH]c(=O)n([C@H]2C[C@H](O)[C@]3(CO)C[C@H]23)cc1/C=C/Br
- MCC (Human alphaherpesvirus 3 [1]): > 5 µM
- EC50 (Human alphaherpesvirus 2): > 291 µM
- EC50 (Human alphaherpesvirus 3 [2]): > 5 µM
- EC50 (Human alphaherpesvirus 3 [3]): > 5 µM
- EC50 (Human alphaherpesvirus 3 [4]): > 5 µM
- k cat [5]: 0.07 s⁻¹
- MCC [6]: > 5 µM
- EC50 (Human alphaherpesvirus 3 [7]): 0.005 µM
- CC50 [8]: > 200 µM
- EC50 (Human alphaherpesvirus 3 [9]): 0.005 µM
- CC50 (HFF [10]): > 291 µM
- CC50 (Homo sapiens [11]): > 291 µM
- EC50 (Homo sapiens [12]): 6.41 µM
- EC50 (Human alphaherpesvirus 3 [13]): 0.007 µM
- EC50 (Human alphaherpesvirus 3 [14]): 0.007 µM
- CC50 (Human alphaherpesvirus 3 [15]): > 200 µM
- Ki [16]: 62.9 µM
- CC50 (HFF [17]): > 291 µM
- k cat [18]: 0.07 s⁻¹
- EC50 (Human alphaherpesvirus 3 [19]): > 5 µM
- EC50 (Homo sapiens [20]): > 291 µM
- EC50 (Human alphaherpesvirus 1): 6.41 µM

SMILES: O=c1[nH]c(=O)n([C@H]2C[C@H](O)[C@]3(CO)C[C@H]23)cc1Br
- MCC (Human alphaherpesvirus 3 [1]): > 50 µM
- EC50 (HFF [21]): 36.3 µM
- EC50 (Human alphaherpesvirus 2): 2.2 µM
- SI [22]: >38
- EC50 (Human alphaherpesvirus 3 [2]): 4 µM
- EC50 (Human alphaherpesvirus 3 [3]): 4 µM
- EC50 (Human alphaherpesvirus 3 [4]): > 20 µM
- EC50 (HFF [23]): 10.7 µM
- k cat [5]: 0.15 s⁻¹
- EC50 (HFF [24]): 2.01 µM
- EC50 (Homo sapiens [25]): 2.01 µM
- MCC [6]: > 50 µM
- CC50 (HFF [26]): > 315 µM
- EC50 (Human alphaherpesvirus 3 [7]): 0.2 µM
- CC50 [8]: > 200 µM
- CC50 (HFF [27]): > 315 µM
- SI [28]: > 3320
- CC50 (Homo sapiens [29]): > 315 µM
- EC50 (Homo sapiens [30]): 10.7 µM
- EC50 (Human alphaherpesvirus 3 [9]): 0.2 µM
- EC50 (Homo sapiens [31]): 0.095 µM
- CC50 (HFF [10]): > 315 µM
- SI [32]: > 256
- EC50 (HFF [33]): 0.378 µM
- EC50 (Homo sapiens [34]): 36.3 µM
- CC50 [35]: 330 µM
- CC50 (Homo sapiens [11]): > 315 µM
- EC50 (Homo sapiens [12]): 1.23 µM
- EC50 (Homo sapiens [36]): 8.19 µM
- EC50 (Human alphaherpesvirus 3 [13]): 0.2 µM
- EC50 (HFF [37]): 0.095 µM
- EC50 (Human alphaherpesvirus 3 [14]): 0.2 µM
- Ki [38]: 69.8 µM
- SI [39]: >156
- CC50 (Human alphaherpesvirus 3 [15]): > 200 µM
- CC50 (HFF [17]): > 315 µM
- CC50 [40]: 150 µM
- EC50 (Homo sapiens [41]): 0.378 µM
- k cat [18]: 0.15 s⁻¹
- EC50 (Human alphaherpesvirus 3 [19]): > 20 µM
- EC50 (HFF [42]): 8.19 µM
- EC50 (Homo sapiens [20]): 2.2 µM
- EC50 (Human alphaherpesvirus 1): 1.23 µM

SMILES: Cc1cn([C@H]2C[C@H](O)[C@@H](CO)O2)c(=O)[nH]c1=O [DOXRIBTIMINE]
- k cat [5]: 0.35 s⁻¹
- k cat [43]: 0.35 s⁻¹

SMILES: O=c1[nH]c(=O)n([C@H]2C[C@@H](CO)[C@H](O)C2)cc1/C=C/Br
- EC50 (Human alphaherpesvirus 3 [44]): 0.12 µM

SMILES: O=c1[nH]c(=O)n([C@H]2C[C@H](O)[C@]3(CO)C[C@H]23)cc1I
- MCC (Human alphaherpesvirus 3 [1]): > 5 µM
- EC50 (Human alphaherpesvirus 2): 9.06 µM
- EC50 (Human alphaherpesvirus 3 [2]): 3 µM
- EC50 (Human alphaherpesvirus 3 [3]): 3 µM
- EC50 (Human alphaherpesvirus 3 [4]): > 5 µM
- k cat [5]: 0.14 s⁻¹
- MCC [6]: > 5 µM
- EC50 (Human alphaherpesvirus 3 [7]): 0.16 µM
- CC50 [8]: > 200 µM
- CC50 [45]: > 500 µM
- EC50 (Human alphaherpesvirus 3 [9]): 0.16 µM
- CC50 (HFF [10]): > 275 µM
- CC50 [35]: 300 µM
- CC50 (Homo sapiens [11]): > 275 µM
- EC50 (Homo sapiens [12]): > 275 µM
- EC50 (Human alphaherpesvirus 3 [13]): 0.12 µM
- CC50 [46]: 25 µM
- EC50 (Human alphaherpesvirus 3 [14]): 0.12 µM
- Ki [38]: 85.8 µM
- CC50 (Human alphaherpesvirus 3 [15]): > 200 µM
- CC50 (HFF [17]): > 275 µM
- k cat [18]: 0.14 s⁻¹
- EC50 (Human alphaherpesvirus 3 [19]): > 5 µM
- CC50 [47]: 25 µM
- EC50 (Homo sapiens [20]): 9.06 µM
- EC50 (Human alphaherpesvirus 1): > 275 µM
